Values after ≈ are worked out from the molar mass of the structure shown. Each block holds one compound with its values, some of them ahead of it. Active and inactive are the calls of the source. No cut-off for these calls is given here.
Assays:
[1] = biological target: Neuronal acetylcholine receptor subunit alpha-7 (Rattus norvegicus) (UniProt Q05941); test: Positive allosteric modulator activity at rat alpha7 nAChR expressed in GH4C1 cells assessed as potentiation of acetylcholine response at 3 uM at -70 mV holding potential preincubated for 30 secs followed by co-application with acetylcholine by automated patch clamp assay; type: cell-based
How it was run: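 Automated planar patch clamp on stable GH4C1 (rat) cell lines expressing rat α7 nAChR; test compound at 3 μM with an EC₂₀ acetylcholine challenge; percent change in peak current versus acetylcholine alone taken as P₃.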

Mus musculus [2] = test: Reversal of scopolamine-induced memory impairment in mouse assessed as percentage of increase in spontaneous alteration at 10 mg/kg, po administered with compond and scopolamine at 60 mins snd 30 mins respectively prior to test by T-maze test; type: functional; settings: read-out: INH
How it was run: (§1)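 Mouse T-maze continuous alternation task with scopolamine-induced impairment of spontaneous alternation; compound given orally in saline-based vehicle with 25% Cremophor ELP over 0.003–10.0 mg/kg; group means compared by one-way ANOVA then Fisher's PLSD, p < 0.05 significant.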

Mus musculus [3] = test: Reversal of scopolamine-induced memory impairment in mouse assessed as increase in spontaneous alteration at 1 mg/kg, po administered with compond and scopolamine at 60 mins and 30 mins respectively prior to test by T-maze test; type: functional; settings: read-out: INH; how it was run: as §1
Mus musculus [4] = test: Reversal of scopolamine-induced memory impairment in mouse assessed as increase in spontaneous alteration at 3 mg/kg, po administered with compond and scopolamine at 60 mins and 30 mins respectively prior to test by T-maze test; type: functional; settings: read-out: INH; how it was run: as §1
[5] = Stability in human liver microsomes assessed as hepatic extraction ratio at 1 uM measured for 45 mins by LC-MS/MS analysis; type: ADME, Microsome; settings: read-out: ERH
[6] = Stability in mouse liver microsomes assessed as hepatic extraction ratio at 1 uM measured for 45 mins by LC-MS/MS analysis; type: ADME, Microsome; settings: read-out: ERH
[7] = Apparent permeability in human Caco2 cells; type: ADME, cell-based; settings: Caco-2
[8] = Plasma clearance in Sprague-Dawley rat at 4 mg/kg administered as single IV bolus dose; type: ADME, organism-based
How it was run: (§2)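 Single IV bolus of 4.0 mg/kg in male Sprague–Dawley rats; dosing solution 1.1 mg/mL in saline-based vehicle with 0.1 M hydroxypropyl-β-cyclodextrin and 10% (v/v) DMSO; plasma pharmacokinetic parameters derived.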

[9] = Volume of distribution at steady state in Sprague-Dawley rat at 4 mg/kg administered as single IV bolus dose; type: ADME, organism-based; settings: in vivo, read-out: Vdss; how it was run: as §2
[10] = Oral bioavailability in Sprague-Dawley rat; type: ADME, organism-based; settings: in vivo
[11] = Dose normalized AUC (0 to infinity) in Sprague-Dawley rat at 4 mg/kg administered as single IV bolus dose; type: ADME, organism-based; settings: in vivo; how it was run: as §2
[12] = Half life in Sprague-Dawley rat plasma at 4 mg/kg administered as single IV bolus dose; type: ADME, organism-based; how it was run: as §2
Mus musculus [13] = test: Reversal of scopolamine-induced memory impairment in mouse assessed as increase in spontaneous alteration at 0.003 mg/kg, po administered with compond and scopolamine at 60 mins and 30 mins respectively prior to test by T-maze test; type: functional; how it was run: as §1
Mus musculus [14] = test: Reversal of scopolamine-induced memory impairment in mouse assessed as increase in spontaneous alteration at 0.03 mg/kg, po administered with compond and scopolamine at 60 mins and 30 mins respectively prior to test by T-maze test; type: functional; how it was run: as §1
Mus musculus [15] = test: Reversal of scopolamine-induced memory impairment in mouse assessed as increase in spontaneous alteration at 0.3 mg/kg, po administered with compond and scopolamine at 60 mins and 30 mins respectively prior to test by T-maze test; type: functional; how it was run: as §1
[16] = biological target: Neuronal acetylcholine receptor subunit alpha-7 (Rattus norvegicus, UniProt Q05941); test: Positive allosteric modulatory activity at rat alpha7 nAChR expressed in GH4C1 cells assessed as potentiation of acetylcholine response at -70 mV holding potential preincubated for 30 secs followed by co-application with acetylcholine by manual patch clamp assay; type: cell-based
How it was run: (§3)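 Conventional manual patch-clamp with a fast-application system on stable GH4C1 cells expressing rat α7 nAChR; currents evoked by acetylcholine with and without test compound; peak-current change relative to acetylcholine alone gives potentiation (P₃ at 3 μM; concentration–response for EC₅₀ and Pmax).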

[17] = biological target: Neuronal acetylcholine receptor subunit alpha-7 (Rattus norvegicus) (UniProt Q05941); test: Positive allosteric modulatory activity at rat alpha7 nAChR expressed in GH4C1 cells assessed as potentiation of peak current at -70 mV holding potential preincubated for 30 secs followed by co-application with acetylcholine by manual patch clamp assay relative to acetylcholine-induced peak current; type: cell-based; how it was run: as §3
[18] = biological target: Neuronal acetylcholine receptor subunit alpha-7 (Rattus norvegicus) (UniProt Q05941); test: (§4) Positive allosteric modulatory activity at rat alpha7 nAChR expressed in GH4C1 cells assessed as AUC of potentiation of peak current at -70 mV holding potential preincubated for 30 secs followed by co-application with acetylcholine by manual patch clamp assay relative to peak current potentiation; type: cell-based; how it was run: as §3
[19] = biological target: Neuronal acetylcholine receptor subunit alpha-7 (Rattus norvegicus) (UniProt Q05941); test: as §4, with “of acetylcholine response at 3 uM” for “of peak current”, “by automated” for “by manual”, “to potentiation of” for “to peak”, “current response” for “current potentiation”; type: cell-based
Mus musculus [20] = test: Reversal of scopolamine-induced memory impairment in mouse assessed as spontaneous alteration at 3 to 30 mg/kg, po administered with compond and scopolamine at 60 mins and 30 mins respectively prior to test by T-maze test; type: functional, organism-based
How it was run: (§5)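 Mouse T-maze continuous alternation task; reversal of scopolamine-induced loss of spontaneous alternation after ip or oral doses of 3 and 30 mg/kg; significant doses reported.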

[21] = biological target: Neuronal acetylcholine receptor subunit alpha-7 (Rattus norvegicus) (UniProt Q05941); test: Positive allosteric modulatory activity at rat alpha7 nAChR expressed in GH4C1 cells assessed as potentiation of acetylcholine response at 3 uM at -70 mV holding potential preincubated for 30 secs followed by co-application with acetylcholine by manual patch clamp assay; type: cell-based; how it was run: as §3
[22] = biological target: Neuronal acetylcholine receptor subunit alpha-7 (Rattus norvegicus) (UniProt Q05941); test: as §4, with “of acetylcholine response at 3 uM” for “of peak current”, “to potentiation of” for “to peak”, “current response” for “current potentiation”; type: cell-based; how it was run: as §3
[23] = Lipophilicity, log D of the compound at pH 7.4; type: physicochemical; settings: buffer
[24] = Solubility of the compound at pH 6.5; type: physicochemical; settings: buffer
Mus musculus [25] = test: Reversal of scopolamine-induced memory impairment in mouse assessed as increase in spontaneous alteration at 3 to 30 mg/kg, ip administered with compond and scopolamine at 60 mins snd 30 mins respectively prior to test by T-maze test; type: functional, organism-based; how it was run: as §5

Sequence of Neuronal acetylcholine receptor subunit alpha-7 (Rattus norvegicus) (Q05941 whole entry): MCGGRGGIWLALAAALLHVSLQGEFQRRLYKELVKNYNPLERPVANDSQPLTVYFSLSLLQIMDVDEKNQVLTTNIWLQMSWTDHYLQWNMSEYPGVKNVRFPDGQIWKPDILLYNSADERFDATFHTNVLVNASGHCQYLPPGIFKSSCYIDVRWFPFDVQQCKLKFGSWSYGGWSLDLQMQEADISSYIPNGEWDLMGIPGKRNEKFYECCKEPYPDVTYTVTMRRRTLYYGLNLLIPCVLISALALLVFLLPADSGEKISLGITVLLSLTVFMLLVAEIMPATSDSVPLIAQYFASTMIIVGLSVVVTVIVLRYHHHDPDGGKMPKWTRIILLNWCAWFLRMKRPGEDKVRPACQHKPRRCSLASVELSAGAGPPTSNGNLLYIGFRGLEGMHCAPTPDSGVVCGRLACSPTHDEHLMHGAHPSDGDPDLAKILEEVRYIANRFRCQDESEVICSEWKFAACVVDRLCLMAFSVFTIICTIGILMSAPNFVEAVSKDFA
Sequence of Neuronal acetylcholine receptor subunit alpha-7 (Q05941 whole entry): as above

Activity [1]: 12300%
SMILES: Cc1ccc(Cl)cc1NCC1C(c2ccc(S(N)(=O)=O)cc2)C1(C)C (racemic)

Activity [1]: 130%
SMILES: COc1ccc(Cl)cc1NCC1C(c2ccc(S(=O)(=O)NN)cc2)C1(C)C (racemic)

Activity [1]: 11800%
hepatic extraction ratio at 0.75 h, 1 µM [5]: 0.59
hepatic extraction ratio at 0.75 h, 1 µM [6]: 0.71
Papp [7]: 14 ×10⁻⁶ cm/s
clearance [8]: 43 mL/min/kg
Vd [9]: 5.1 L/kg
bioavailability [10]: 77%
AUC/dose [11]: 1 µM·h/mg
half-life [12]: 3.9 h
EC50 [16]: 63 nM
Emax [17]: 1630%
Ratio [18]: 25
Ratio [19]: 57
SMILES: COc1ccc(Cl)cc1NC[C@H]1[C@H](c2ccc(S(N)(=O)=O)cc2)C1(C)C
inhibition in vivo at 0.003 mg/kg (Mus musculus [13]): -3%
inhibition in vivo at 0.03 mg/kg (Mus musculus [14]): 11%
inhibition in vivo at 0.3 mg/kg (Mus musculus [15]): 65%
percent reversal of scopolamine-induced memory impairment at 3 mg/kg (Mus musculus [4]): 90%

Activity [1]: 410%
SMILES: COc1ccc(Cl)cc1NC(=O)c1cccc(-c2ccc(S(N)(=O)=O)cc2)c1
inhibition (Mus musculus [20]): inactive

Activity [1]: < 100%
SMILES: COc1ccc(S(N)(=O)=O)cc1NCC1C(c2ccc(S(N)(=O)=O)cc2)C1(C)C (racemic)

Activity [1]: 660%
Activity [21]: 420%
Ratio [22]: 5.6
logD [23]: 3.7
solubility [24]: 3.1 to 6.3 µg/mL (≈ 7.58 to 15.4 µM)
SMILES: COc1ccc(Cl)cc1NC(=O)C1C(c2ccc(S(N)(=O)=O)cc2)C1(C)C (racemic)
inhibition (Mus musculus [25]): Active

Activity [1]: 8170%
SMILES: COc1ccc(C(F)(F)F)cc1NCC1C(c2ccc(S(N)(=O)=O)cc2)C1(C)C (racemic)

Continued, compound first:

SMILES: CCOc1ccc(Cl)cc1NC(=O)C1C(c2ccc(S(N)(=O)=O)cc2)C1(C1CCCCC1)C1CCCCC1 (stereo not drawn)
Activity [1]: Active

SMILES: CC1(C)[C@H](CNc2ccc(F)cc2C(F)(F)F)[C@H]1c1ccc(S(N)(=O)=O)cc1
Activity [1]: 410%
percent increase in spontaneous alternation at 10 mg/kg (Mus musculus [2]): -9%
percent reversal of scopolamine-induced memory impairment (increase in spontaneous alternation) at 1 mg/kg (Mus musculus [3]): -18%
percent reversal of scopolamine-induced memory impairment at 3 mg/kg (Mus musculus [4]): 38%

SMILES: Cc1cc(F)c(F)cc1NC[C@H]1[C@H](c2ccc(S(N)(=O)=O)cc2)C1(C)C
Activity [1]: 8930%
percent increase in spontaneous alternation at 10 mg/kg (Mus musculus [2]): -5%
percent reversal of scopolamine-induced memory impairment (increase in spontaneous alternation) at 1 mg/kg (Mus musculus [3]): -13%
percent reversal of scopolamine-induced memory impairment at 3 mg/kg (Mus musculus [4]): -15%

SMILES: CC1(C)C(CNc2ccc(N3CCOCC3)cc2)C1c1ccc(S(N)(=O)=O)cc1 (racemic)
Activity [1]: < 100%

SMILES: CC1(C)C(CNc2cc(F)ccc2OC(F)(F)F)C1c1ccc(S(N)(=O)=O)cc1 (racemic)
Activity [1]: 2440%

SMILES: Cc1cc(F)c(Cl)cc1NCC1C(c2ccc(S(N)(=O)=O)cc2)C1(C)C (racemic)
Activity [1]: 9230%

SMILES: CC1(C)C(CNc2cccc(N3CCOCC3)c2)C1c1ccc(S(N)(=O)=O)cc1 (racemic)
Activity [1]: 460%

SMILES: Cc1ncccc1NCC1C(c2ccc(S(N)(=O)=O)cc2)C1(C)C (racemic)
Activity [1]: 130%

SMILES: CC1(C)[C@H](CNc2ccc(F)cc2OC(F)F)[C@H]1c1ccc(S(N)(=O)=O)cc1
Activity [1]: 170%
percent increase in spontaneous alternation at 10 mg/kg (Mus musculus [2]): 41%
percent reversal of scopolamine-induced memory impairment (increase in spontaneous alternation) at 1 mg/kg (Mus musculus [3]): 28%
percent reversal of scopolamine-induced memory impairment at 3 mg/kg (Mus musculus [4]): 8%

SMILES: Cc1ccc(F)cc1NC[C@H]1[C@H](c2ccc(S(N)(=O)=O)cc2)C1(C)C
Activity [1]: 17400%
